Assay outcomes as filed in PubChem.
Most compounds without a hit are left out; they make up all but 3.5% or so of the library.
MrgX1 agonist – agonists of human MrgX1 receptor. MrgX1-HEK293 cells, Fluo-4 calcium fluorescence, agonist mode; hits give high values. B-score at 10 µM. 310,000 compounds, 0.44% hits. AID 588627;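 active means calcium response B-score plate-corrected fluorescence ratio at least 3 library SD, with starting fluorescence B-score inside 5 SD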
Target sequence (Q96LB2 whole entry, looked up): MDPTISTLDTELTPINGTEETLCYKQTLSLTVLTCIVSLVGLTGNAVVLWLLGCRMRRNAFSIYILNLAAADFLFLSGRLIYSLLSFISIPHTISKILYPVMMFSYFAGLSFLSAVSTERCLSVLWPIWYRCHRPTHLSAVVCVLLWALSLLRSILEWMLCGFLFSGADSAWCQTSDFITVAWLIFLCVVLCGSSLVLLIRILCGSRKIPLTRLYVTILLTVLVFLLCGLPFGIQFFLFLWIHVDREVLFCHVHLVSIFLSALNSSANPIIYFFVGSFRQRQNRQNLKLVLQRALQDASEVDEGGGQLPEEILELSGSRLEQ
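Material: MrgX1-expressing HEK293 cells / Dosing: compound as first of three additions / Incubation: overnight seeding, then 1 h dark dye loading / Signal: Fluo-4 NW calcium fluorescence / Evaluation: B-scored fluorescence response ratio / Benchmarks: positive and negative control wells on each plate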
RGS4 inh – inhibitors of human RGS4; B-score at 10 µM; P49798; AID 463165; HEK293 M3R/RGS4 inducible, Fluo-4 calcium flux; hits give high values; triggered by carbachol at its EC20; 310,000 compounds, 0.45% hits;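 active means B-score, a plate-corrected calcium signal, over three deviations above library mean, with baseline fluorescence within five deviations of library mean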;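 further: RGS4 expression induced by doxycycline in cells with stable M3 receptor; B-score is computed from the integrated fluorescence ratio over baseline after carbachol; higher B-score means a larger calcium signal and so more RGS4 inhibition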
Target sequence (P49798 whole entry, looked up): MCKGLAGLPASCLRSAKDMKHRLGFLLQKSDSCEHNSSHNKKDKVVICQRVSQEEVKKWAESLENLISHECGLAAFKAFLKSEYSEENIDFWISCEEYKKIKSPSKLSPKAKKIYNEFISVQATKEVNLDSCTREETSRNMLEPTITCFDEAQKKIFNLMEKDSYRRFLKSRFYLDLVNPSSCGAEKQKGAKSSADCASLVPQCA
RGS4 pot – RGS4 potentiation or activation; AID 463111; HEK293 M3R/inducible RGS4, carbachol calcium flux Fluo4; hits give low values; B-score at 10 µM; 310,000 compounds, 0.92% hits;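 active means B-score of the integrated calcium signal more than 4 SD below the library mean, with starting fluorescence not abnormally high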;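 further: negative B-score means reduced calcium response which marks RGS4 activation or potentiation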
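Assay system: Inducible-RGS4 HEK293 cells carrying M3 receptor | Schedule: Compound preincubation 20 min at room temperature before agonist | Signal: Kinetic calcium fluorescence imaging with Fluo4-AM dye, 2 µM | Read-out basis: B score from integrated fluorescence ratio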
MrgX1 PAM – human MrgX1 positive allosteric modulation, primary screen; B-score at 10 µM; 310,000 compounds, 0.63% hits; MrgX1-HEK293, Fluo-4 calcium flux, FDSS; hits give high values; Q96LB2;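 active means plate-corrected calcium response at least 3 library SD above typical, normal starting fluorescence, not activating the receptor alone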;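 further: compound read alongside a low EC10 to EC30 dose of BAM8-22 agonist; peak minus trough fluorescence over baseline measured at the second addition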
MrgX1 antag – blocks BAM8-22 activation of human MrgX1 receptor; B-score at 10 µM; 310,000 compounds, 1.3% hits; Q96LB2; MRGX1-HEK293 calcium flux, Fluo-4, BAM8-22 antagonism; hits give low values;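 active means calcium-response B-score plate-corrected more than 3 library SD below zero, starting fluorescence within 5 deviations, no agonist response on first addition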;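 further: peak minus trough fluorescence over baseline after final BAM8-22 challenge near maximal dose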
Active calls of the source: *; i = inactive; . = no result given; ! = a repeat was not active.

SMILES | MrgX1 agonist | RGS4 inh | RGS4 pot | MrgX1 PAM | MrgX1 antag
CCCCn1c(N)c(N(CCC(C)C)C(=O)CCN2C(=O)C3CC=CCC3C2=O)c(=O)[nH]c1=O (configuration not stated) | i | i | i | i | i
COc1ccc(NC(=O)/C=C/c2ccc(Br)o2)cn1 | i | i | i | i | -7.2*
COC(=O)c1ccc(NC(=O)c2cccc(NC(=O)c3ccccc3)c2)cc1 | i | i | i | i | i
CC(C)OC(=O)c1c2nc3ccccc3nc2n2c1[nH]c(=O)c1ccccc12 | 32* | i | i | i | i
CCc1ccccc1NC(=O)CNC(=O)CCc1nc2sc3c(c2c(=O)[nH]1)CCCC3 | i | i | i | i | i
O=[N+]([O-])c1ccccc1/C=N\N1CCN(c2ccccc2)CC1 | i | i | i | 6.9* | i
CCCCCCCCCCCCCCCCn1cc[n+](C)c1 | i | i | -9.5*! | i | -7.3*!
O=C(Nc1nc2ccccc2[nH]1)c1ccc(Cl)cc1 | i | i | i | i | i
CCOc1ccc(S(=O)(=O)N2CCC(C(=O)NCc3ccco3)CC2)cc1C | i | i | i | i | i
Cc1ccc(-n2c(C)cc(/C=C3\NC(=O)NC3=O)c2C)c(C)c1 | i | i | -7.6* | i | i
CS(=O)(=O)Oc1ccc2c(c1)O/C(=C\c1cccnc1)C2=O | i | i | i | i | i
Cn1c(C(=O)OC(C(=O)NCc2ccco2)c2ccncc2)cc2sccc21 (configuration not stated) | i | i | i | i | -4.7*
COc1cccc(N2C(=O)CC(NNc3nc4ccccc4s3)C2=O)c1 (configuration not stated) | 30* | i | i | i | i
N#C/C(=C\c1cccs1)C(=O)Nc1nccs1 | 44* | i | i | i | i
Cc1cc(O)c2c(-c3ccccc3)cc(=O)oc2c1 | 44* | . | . | i | i
COc1ccc(/C=C/C(=O)NC(=S)NNC(=O)c2cnccn2)cc1 | i | i | i | i | -6.5*
COc1cc(/C=C2\SC(=O)N(CC(=O)Nc3ccccc3F)C2=O)cc(Cl)c1O | i | i | i | i | -6.2*
CNc1c([N+](=O)[O-])cnn1-c1ccc(F)cc1 | i | i | i | i | i
COc1cc(C(=O)Nc2ccccc2N2CCOCC2)ccc1OCC(=O)N1CCOCC1 | i | i | i | i | i
CCOc1ccc(N)c(SSc2cc(OCC)ccc2N)c1 | 29* | i | i | i | i
COc1ccc(C2=NN(c3nc(-c4ccc(CNC(C)=O)cc4)cs3)C(c3ccco3)C2)cc1 (configuration not stated) | i | i | i | i | i
CC(=O)C(C(C)=O)c1cc(NS(=O)(=O)c2ccccc2)ccc1NS(=O)(=O)c1ccccc1 | i | i | i | 13* | i
Cn1c(C(=O)N(Cc2ccccc2)Cc2cccs2)cc2sccc21 | i | i | -7.8* | i | i
COc1ccc(-c2ccc(/C=C3/C(=N)N4C(C)=CSC4=NC3=O)o2)c([N+](=O)[O-])c1 | 29* | i | i | i | i
O=C(COC(=O)c1n[nH]c2ccccc12)c1cccc(Br)c1 | i | i | i | i | -5.4*
SMILES | MrgX1 agonist | RGS4 inh | RGS4 pot | MrgX1 PAM | MrgX1 antag
Cc1ccc(C(=O)NN2CCOCC2)cc1 | i | i | i | i | -5*
Cc1ccc2cc(CN(CC3CCCO3)C(=O)c3cccs3)c(=O)[nH]c2c1 (configuration not stated) | i | i | i | i | i
CN1CCN(/N=C/c2ccc(N(c3ccccc3)c3ccccc3)cc2)CC1 | i | i | -7.8* | i | i
CCN(CC)Cc1c(C(=O)N2CCc3ccccc3C2)nc2ccc(Cl)cn12 | i | i | i | i | i
O=C(CNC(=O)c1ccccc1F)NCc1cccnc1 | i | i | i | i | i
CCCN1CCC(NC23CC4CC(CC(C4)C2)C3)CC1 | i | i | i | i | i
Cc1ccc(S(=O)(=O)N2[C@@H](c3ccccc3F)C(C(=O)O)=CC[C@H]2c2ccc(C(C)C)cc2)cc1 | i | . | . | i | i
CCN(CC)S(=O)(=O)c1ccc(N2CCN(S(=O)(=O)c3ccccc3C#N)CC2)nc1 | i | . | . | i | -5*
CC(OC(=O)/C=C/c1ccc(Br)cc1)C(=O)N1CCOCC1 (configuration not stated) | i | i | i | i | -8*
O=C(NC(=S)NCCC1=CCCCC1)c1ccccc1Br | i | i | -7.3* | i | i
O=C(NC(=S)NNC(=O)c1ccc(Cl)cc1Cl)c1cccnc1 | i | i | i | i | i
CC1OC(O[C@H]2CC[C@]3(C)C4C=C[C@]56OC[C@@]7(CC[C@@H](C)[C@H](C)C75)[C@H](O)C[C@@]6(C)[C@]4(C)CC[C@H]3C2(C)C)C(OC2OC(CO)C(O)C(O)C2OC2OCC(O)C(O)C2O)C(O)C1O (some centres not stated) | . | i | -7.5* | . | .
Cc1ccccc1C(=O)N/N=C/c1ccc([N+](=O)[O-])s1 | i | i | i | i | i
NS(=O)(=O)c1ccc(CNC(=O)/C=C/c2ccc(Cl)c(Cl)c2)cc1 | i | i | i | i | i
Cc1ccc(N2CC(C(=O)OCC(=O)NNC(=O)c3ccccc3)CC2=O)cc1 (configuration not stated) | i | i | i | i | i
Cc1nn(C)c(C(=O)N/N=C/c2ccccc2)c1[N+](=O)[O-] | i | i | -9.9* | i | i
C=CCSc1nnc(C)c(/C=C/Nc2ccc(Cl)cc2)n1 | i | i | -7.5* | i | i
O=C(NCCCN1CCCC1)c1ccc2c(c1)N(Cc1ccccc1F)C(=O)c1ccccc1S2(=O)=O | i | i | i | i | i
N/C(=N\OC(=O)Cc1ccccc1)c1ccccc1Cl | i | i | i | i | i
Cc1ccc([N+](=O)[O-])cc1NC(=S)NC(=O)c1cccs1 | i | i | i | i | i
O=c1[nH]c2ccc(Br)cc2c(-c2ccccc2)c1N1CCOCC1 | i | i | i | i | i
